From ChEMBL document CHEMBL4699413, “Structure-guided discovery of selective methionyl-tRNA synthetase inhibitors with potent activity against Trypanosoma brucei” (RSC Med Chem, 2020)

Legend:
[1] = Ratio of drug level in brain to plasma in Swiss Webster mouse at 5 mg/kg, ip measured after 60 mins by LC-MS analysis; assay type: ADME, organism-based; details: 1 h
Outline: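 Swiss Webster mice, triplicate, 5 mg kg⁻¹ IP in 7% Tween80, 5% DMSO, 3% EtOH in saline; plasma and brain collected 1 h post-dose; brain homogenized in water, extracts measured by LC-MS/MS; brain levels corrected for 3% v/w blood content.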

[2] = system: mitochondrial MetRS (mitochondrial protein synthesis); test: Selectivity index, ratio of EC50 for inhibition of mitochondrial MetRS-mediated mitochondrial protein synthesis in human HepG2 cells to EC50 for antitrypanosomal activity against blood stream form of Trypanosoma brucei brucei 427; assay type: toxicity, cell-based; details: read-out: Ratio EC50
[3] = Cytotoxicity against human WIL2-NS cells assessed as reduction in cell viability after 48 hrs by alamar blue dye based assay
Outline: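 CRL-8155 lymphocytic cells in RPMI with 10% heat-inactivated FBS, 2 mM L-glutamine, 0.4 mM sodium pyruvate, penicillin/streptomycin, 37 °C, 5% CO₂; 30 000 cells/well; quadruplicate serial 3-fold dilutions from 50 µM (or 25 µM); AlamarBlue at 48 h, 50 µM quinacrine as background; percent inhibition versus untreated wells; single experiment.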

[4] = Cytotoxicity against human HepG2 cells assessed as reduction in cell viability after 48 hrs by alamar blue dye based assay
[5] = target: T1, Methionine--tRNA ligase, mitochondrial (Homo sapiens, UniProt Q96GW9); test: Inhibition of mitochondrial MetRS-mediated mitochondrial protein synthesis in human HepG2 cells measured after 6 days by ELISA; assay type: cell-based
T1 sequence (Q96GW9 whole entry): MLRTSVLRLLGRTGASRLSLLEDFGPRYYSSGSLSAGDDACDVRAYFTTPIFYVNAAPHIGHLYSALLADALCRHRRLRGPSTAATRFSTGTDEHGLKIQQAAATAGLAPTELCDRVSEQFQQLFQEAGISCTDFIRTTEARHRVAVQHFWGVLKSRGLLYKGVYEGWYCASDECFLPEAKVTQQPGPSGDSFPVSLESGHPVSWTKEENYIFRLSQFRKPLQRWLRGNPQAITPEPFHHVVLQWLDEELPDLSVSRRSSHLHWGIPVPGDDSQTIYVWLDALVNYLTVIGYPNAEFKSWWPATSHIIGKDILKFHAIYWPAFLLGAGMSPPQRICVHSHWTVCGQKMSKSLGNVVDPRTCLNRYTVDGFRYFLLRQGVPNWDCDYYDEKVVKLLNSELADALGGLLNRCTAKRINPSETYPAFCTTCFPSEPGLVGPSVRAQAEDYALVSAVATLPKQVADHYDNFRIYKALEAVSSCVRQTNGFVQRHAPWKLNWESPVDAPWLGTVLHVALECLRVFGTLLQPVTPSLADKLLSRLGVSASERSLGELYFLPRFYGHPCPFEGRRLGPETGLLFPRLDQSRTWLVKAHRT
Outline: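 HepG2 seeded 6000 cells/well on collagen-coated plates, grown 24 h in DMEM/F12 with 10% FBS, pyruvate, antibiotics; then serial 3-fold dilutions from 25 µM in duplicate, 6 days at 37 °C, medium with compound refreshed every 48 h; paraformaldehyde-fixed, COX-1 quantified by in-cell ELISA. Chloramphenicol control.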

[6] = system: Trypanosoma brucei brucei; test: Antitrypanosomal activity against blood stream form of Trypanosoma brucei brucei 427 assessed as parasite growth inhibition incubated for 48 hrs by alamar blue dye based assay; assay type: functional, organism-based; details: Trypanosoma brucei, 427, 48 h
Outline: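 Bloodstream-form BSF 427 parasites in HMI-9 with 10% heat-inactivated FBS and penicillin/streptomycin, 37 °C, 5% CO₂; 10 000 cells/well initial inoculum; serial 3-fold dilutions in triplicate; Alamar Blue read at 48 h. Pentamidine control.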

[7] = Inhibition of recombinant N-terminal His6-tagged trypanosoma brucei brucei 427 Methionyl-tRNA synthetase (237 to 773 residues) expressed in Escherichia coli assessed as ATP depletion using L-methionine and tRNA as substrate by Kinase-Glo luminescence assay

Row | Structure (SMILES) | BPR [1] [%] | EC50 [5] [nM] | EC50 [6] [nM] | selectivity ratio [2] | CC50 at 48 h [3] [nM] | CC50 at 48 h [4] [nM] | IC50 [7] [nM]
1 | COc1cc(-c2cccc3nc(Cc4nc5nc(Cl)ccc5[nH]4)cn23)c(Cl)cc1Cl | 0 | 507 | 3.5 | 145 | 9500 | > 50000 | 
2 | CCn1c(Cc2ccc(Cl)cc2Cl)cn(Cc2nc3cc(C(F)(F)F)ccc3[nH]2)c1=O |  |  | > 2000 |  | > 50000 | > 50000 | 
3 | O=c1n(Cc2nc3nc(Cl)ccc3[nH]2)cc(Cc2ccc(Cl)cc2Cl)n1CC(F)F | 0 | 430 | 3 | 143 | > 50000 | > 50000 | 
4 | O=c1[nH]c(Cc2ccc(Cl)cc2Cl)cn1Cc1nc2ccccc2[nH]1 |  |  | 350 |  |  |  | < 40
5 | FC(F)(F)c1ccc(-c2cccc3nc(Cc4nc5nc(Cl)ccc5[nH]4)cn23)c(Cl)c1 |  |  | 1780 |  |  |  | 
6 | CCn1c(Cc2ccc(Cl)cc2Cl)cn(Cc2nc3ccccc3[nH]2)c1=O |  |  | 40 |  | > 50000 | > 50000 | 
7 | CCn1c(Cc2ccc(Cl)cc2Cl)cn(Cc2nc3cnccc3[nH]2)c1=O |  |  | 390 |  | > 50000 | > 50000 | 
8 | COc1cc(-c2cccc3nc(Cc4nc5nc(F)ccc5[nH]4)cn23)c(Cl)cc1Cl | 0.6 | 1750 | 8.4 | 203 | 10400 | > 50000 | 
9 | COc1ccc(-c2cccn3cc(Cc4nc5nc(Cl)ccc5[nH]4)nc23)c(Cl)c1 |  |  | > 2000 |  |  |  | 
10 | CCn1c(Cc2ccc(Cl)cc2Cl)cn(Cc2nc3cc(C)ccc3[nH]2)c1=O |  |  | 110 |  | > 50000 | > 50000 | 
11 | CCn1c(Cc2ccc(Cl)cc2Cl)cn(Cc2nc3c(F)cccc3[nH]2)c1=O |  |  | 31 |  | 45000 | > 50000 | 
12 | Clc1cc(Cl)cc(-c2cccc3nc(Cc4nc5nc(Cl)ccc5[nH]4)cn23)c1 |  |  | 196 |  |  |  | 
13 | CCn1c(Cc2ccc(OC)cc2Cl)cn(Cc2nc3nc(F)ccc3[nH]2)c1=O | 0 | 75 | 1.8 | 42 | > 50000 | > 50000 | 
14 | O=c1n(Cc2nc3nc(F)ccc3[nH]2)cc(Cc2ccc(Cl)cc2Cl)n1C1CCCCC1 |  |  | 16 |  | 30400 | 33200 | 
15 | O=c1n(Cc2nc3nc(F)ccc3[nH]2)cc(Cc2ccc(Cl)cc2Cl)n1CC(F)F | 0 | 175 | 5.9 | 30 | 33300 | > 50000 | 
16 | CCn1c(Cc2ccc(Cl)cc2Cl)cn(Cc2nc3nc(F)ccc3[nH]2)c1=O | 0.1 | 290 | 3.4 | 85 | > 50000 | > 50000 | 
17 | Cc1ccc(-c2cccc3nc(Cc4nc5nc(Cl)ccc5[nH]4)cn23)c(Cl)c1 |  |  | > 2000 |  |  |  | 
18 | CCn1c(Cc2ccc(Cl)cc2Cl)cn(Cc2nc3nc(Cl)ccc3[nH]2)c1=O | 9.6 | 42 | 1.6 | 26 | > 50000 | > 50000 | 
19 | O=c1n(Cc2nc3nc(F)ccc3[nH]2)cc(Cc2ccc(Cl)cc2Cl)n1CC1(O)CCOCC1 |  |  | 4.6 |  | > 50000 | > 50000 | 
20 | COc1ccc(-c2cncc3nc(Cc4nc5nc(Cl)ccc5[nH]4)cn23)c(Cl)c1 |  |  | 32 |  | > 50000 | > 50000 | 
21 | CCn1c(Cc2ccc(Cl)cc2Cl)cn(Cc2nc3cc(Cl)c(F)cc3[nH]2)c1=O |  |  | 220 |  | 20900 | 29800 | 
22 | O=C(N[C@H](CO)[C@H](O)c1ccc([N+](=O)[O-])cc1)C(Cl)Cl [CHLORAMPHENICOL] |  | 7900 |  |  |  |  | 
23 | N=C(N)c1ccc(OCCCCCOc2ccc(C(=N)N)cc2)cc1 [PENTAMIDINE] |  |  | 1.7 |  |  |  | 
24 | CCN(CC)CCCC(C)Nc1c2ccc(Cl)cc2nc2ccc(OC)cc12 (configuration not stated) [QUINACRINE] |  |  |  |  | 4800 | 7600 | 

Now from value to molecule, other results behind:

Row | BPR [1] [%] | EC50 [5] [nM] | EC50 [6] [nM] | Structure (SMILES) | selectivity ratio [2] | CC50 at 48 h [3] [nM] | CC50 at 48 h [4] [nM] | IC50 [7] [nM]
25 |  |  | 210 | CCn1c(Cc2ccc(Cl)cc2Cl)cn(Cc2nc3c(Cl)cccc3[nH]2)c1=O |  | > 50000 | > 50000 | 
26 |  |  | 2.3 | CC(C)n1c(Cc2ccc(Cl)cc2Cl)cn(Cc2nc3nc(F)ccc3[nH]2)c1=O |  | > 50000 | > 50000 | 
27 |  |  | 3.6 | COc1ccc(Cc2cn(Cc3nc4nc(Cl)ccc4[nH]3)c(=O)n2CC(F)F)c(Cl)c1 |  | > 50000 | > 50000 | 
28 |  |  | 31 | COc1ccc(-c2nccn3c(=O)n(Cc4nc5nc(Cl)ccc5[nH]4)cc23)c(Cl)c1 |  | > 50000 | > 50000 | 
29 | 0.5 | 478 | 3.1 | COc1cc(Cl)c(-c2cccc3nc(Cc4nc5nc(Cl)ccc5[nH]4)cn23)cc1OC | 154 | 19000 | 28200 | 
30 |  |  | 5.8 | O=c1n(Cc2nc3nc(F)ccc3[nH]2)cc(Cc2ccc(Cl)cc2Cl)n1C1CCOCC1 |  | > 50000 | > 50000 | 
31 |  |  | 1900 | CCOc1ccc(-c2cccc3nc(Cc4nc5nc(Cl)ccc5[nH]4)cn23)c(Cl)c1 |  |  |  | 
32 |  |  | > 2000 | CCn1c(Cc2ccc(Cl)cc2Cl)cn(Cc2nc3ccccc3o2)c1=O |  | > 50000 | > 50000 | 
33 |  |  | 660 | CCn1c(Cc2ccc(Cl)cc2Cl)cn(Cc2nc3cc(Cl)c(Cl)cc3[nH]2)c1=O |  | 31600 | 31300 | 
34 |  |  | 64 | Clc1ccc(-c2cccc3nc(Cc4nc5nc(Cl)ccc5[nH]4)cn23)c(Cl)c1 |  | 16100 | 43200 | 
35 |  |  | ≤ 0.9 | CCCn1c(Cc2ccc(Cl)cc2Cl)cn(Cc2nc3nc(Cl)ccc3[nH]2)c1=O |  | 37800 | 26400 | 
36 | 0 | 39 | 1 | CCn1c(Cc2ccc(OC)cc2Cl)cn(Cc2nc3nc(Cl)ccc3[nH]2)c1=O | 39 | > 50000 | > 50000 | 
37 |  |  | 59 | COc1ccc(-c2cccc3nc(Cc4nc5nc(F)ccc5[nH]4)cn23)c(Cl)c1 |  | 15700 | > 50000 | 
38 | 5.5 | 195 | 5.1 | CCCn1c(Cc2ccc(Cl)cc2Cl)cn(Cc2nc3nc(F)ccc3[nH]2)c1=O | 38 | > 50000 | > 50000 | 
39 |  |  | 3 | O=c1n(Cc2nc3nc(F)ccc3[nH]2)cc(Cc2ccc(Cl)cc2Cl)n1CC1CCOCC1 |  | > 50000 | > 50000 | 
40 |  |  | 26 | CCn1c(Cc2ccc(Cl)cc2Cl)cn(Cc2nc3c(F)c(F)ccc3[nH]2)c1=O |  | 41000 | 40600 | 
41 |  |  | 24 | COc1ccc(-c2cccc3nc(Cc4nc5nc(Cl)ccc5[nH]4)cn23)c(Cl)c1 |  | 13000 | > 50000 | 
42 |  |  | 17 | CCn1c(Cc2ccc(Cl)cc2Cl)cn(Cc2nc3ncccc3[nH]2)c1=O |  | > 50000 | > 50000 | 
43 |  |  | 69 | CCn1c(Cc2ccc(Cl)cc2Cl)cn(Cc2nc3cc(Cl)ccc3[nH]2)c1=O |  | 27100 | 45300 | 
44 | 0 | 316 | 7.2 | COc1cc(Cl)c(-c2cccc3nc(Cc4nc5nc(F)ccc5[nH]4)cn23)cc1OC | 45 | > 25000 | > 25000 | 
45 |  |  | 1600 | CCn1c(Cc2ccc(Cl)cc2Cl)cn(Cc2nc3c(Cl)cc(Cl)cc3[nH]2)c1=O |  | 38200 | 43700 | 
